The test system of one data set is Plasma. Put plainly: Ratio of plasma concentration of AM095 to plasma concentration of compound in C57BL6/J mouse at 100 mg/kg, po dosed 2 hrs prior to LPA-challenge by LC/MS spectrometry. The format is ADME, organism-based. Further details: dose 100 mg/kg, route oral. The conditions noted are these: in vivo. In outline:
(§1)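 Male C57BL6/J mice, 7–9 weeks old, given compound orally 2 h before intravenous LPA 100 μg/mouse (in 0.1% fatty acid-free BSA). Killed 3 min after LPA; EDTA plasma histamine measured by ELISA and plasma drug levels by LC/MS. n = 5–8 mice, mean ± SEM; one-way ANOVA with Dunnett's test versus LPA vehicle control.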

A further data set deals with Mus musculus. Put plainly: Antifibrosis activity in C57BL6/J mouse assessed as inhibition of LPA-stimulated histamine release at 100 mg/kg, po dosed 2 hrs prior to LPA-challenge by ELISA. The class given is functional, organism-based. Further details: dose 100 mg/kg. In outline: as §1
Data set [1] concerns the target T1, Lysophosphatidic acid receptor 3 (Homo sapiens) (UniProt Q9UBY5).
T1 sequence (whole entry): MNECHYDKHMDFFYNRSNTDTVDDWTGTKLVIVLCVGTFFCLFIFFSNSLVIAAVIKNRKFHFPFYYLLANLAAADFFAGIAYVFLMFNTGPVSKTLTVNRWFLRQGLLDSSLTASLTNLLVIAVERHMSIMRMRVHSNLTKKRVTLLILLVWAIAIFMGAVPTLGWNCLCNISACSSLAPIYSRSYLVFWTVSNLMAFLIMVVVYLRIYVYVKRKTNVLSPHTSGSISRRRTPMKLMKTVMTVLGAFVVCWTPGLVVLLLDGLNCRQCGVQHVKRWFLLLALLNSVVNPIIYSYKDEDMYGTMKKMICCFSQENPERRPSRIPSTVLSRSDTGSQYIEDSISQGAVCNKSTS
The data set is described as follows: Antagonist activity at human recombinant LPA3 expressed in chem-1 cells assessed as inhibition of LPA-induced intracellular calcium mobilization at 30 uM incubated for 30 mins prior to LPA-challenge measured over 100 secs by FLIPR assay. The class given is functional, cell-based. In outline:
(§2)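 Calcium-optimized Chem-1 cells stably expressing human LPA1 or LPA3 (parental line with ionomycin as counterscreen), seeded 10,000/well the day before. Calcium-4 dye in HBSS/20 mM HEPES/2.5 mM probenecid loaded 30 min at 37 °C; compound added, 30 min at room temperature in the dark; LPA (18:1) 1 μM final. Peak fluorescence read over 100 s; IC50 from 10-concentration 4-parameter logistic fit, mean of at least three runs.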

The target of data set [2] is T2, Lysophosphatidic acid receptor 1 (Homo sapiens, UniProt Q92633). The data set is described as follows: Antagonist activity at LPA1 in human lung fibroblasts assessed as inhibition of LPA-induced contraction after 18 hrs by 3D collagen gel contraction assay. The format is functional. Put shortly:
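NHLFs (healthy nonsmoking donors, passages 5–9) at 2.5 × 10⁵ cells/well, mixed 1:4 with collagen lattice; gels polymerized 2 h at 37 °C, then basal medium with 0.1% FBS, 0.1% fatty acid-free BSA and vehicle or antagonist added. Gels detached, LPA (18:1) 15 μM added; after 18 h, contraction quantified by gel disc weight.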

Data set [3] is described as follows: Inhibition of Cytochrome P450. The format is ADME.
Data set [4] in a line: Inhibition of LPA-induced proliferation of HLF incubated for 1 hr prior to LPA-challenge measured after 48 hrs by BrdU incorporation assay. The following applies: Homo sapiens.
In data set [5] the target is Voltage-gated inwardly rectifying potassium channel KCNH2 (Homo sapiens, UniProt Q12809). Put plainly: Inhibition of human ERG.
A short description of data set [6]: Inhibition of LPA-induced proliferation of HLF at 1 uM incubated for 1 hr prior to LPA-challenge measured after 48 hrs by BrdU incorporation assay. The format is functional. The conditions noted are these: Homo sapiens. In outline:
(§3)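 NHLFs (passages 5–9) seeded on collagen I at 5 × 10³ cells/well overnight in complete medium, then starved 24 h in basal medium with 0.1% FBS and 0.1% fatty acid-free BSA. Stimulated with LPA (18:1) 15 μM in the presence of antagonist; proliferation read as BrdU incorporation with a commercial kit.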

For data set [7], the target named is T2, Lysophosphatidic acid receptor 1. Put plainly: Antagonist activity at human recombinant LPA1 expressed in chem-1 cells assessed as inhibition of LPA-induced intracellular calcium mobilization at 30 uM incubated for 30 mins prior to LPA-challenge measured over 100 secs by FLIPR assay. The format is functional, cell-based. Put shortly:
as §2

Data set [8] can be described thus: Inhibition of LPA-induced proliferation of HLF at 10 uM incubated for 1 hr prior to LPA-challenge measured after 48 hrs by BrdU incorporation assay. The format is functional. The conditions noted are these: Homo sapiens. Put shortly: as §3

SMILES strings stand for the structures. pIC50: −log10 of the molar value. Calls of active or inactive are those of the source. The calls are words filed in the database; no cut-off is given here.

T2 sequence (Q92633 whole entry): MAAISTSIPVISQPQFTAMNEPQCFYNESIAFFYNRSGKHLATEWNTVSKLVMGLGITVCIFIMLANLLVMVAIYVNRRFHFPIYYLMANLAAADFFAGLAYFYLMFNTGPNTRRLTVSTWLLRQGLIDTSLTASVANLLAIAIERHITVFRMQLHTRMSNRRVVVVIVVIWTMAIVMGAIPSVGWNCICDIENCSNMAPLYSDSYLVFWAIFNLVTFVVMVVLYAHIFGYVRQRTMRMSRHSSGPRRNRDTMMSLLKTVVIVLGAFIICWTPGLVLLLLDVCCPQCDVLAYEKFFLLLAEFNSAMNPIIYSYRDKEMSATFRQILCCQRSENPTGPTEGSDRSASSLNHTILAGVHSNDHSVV
Sequence of Voltage-gated inwardly rectifying potassium channel KCNH2 (Q12809 whole entry): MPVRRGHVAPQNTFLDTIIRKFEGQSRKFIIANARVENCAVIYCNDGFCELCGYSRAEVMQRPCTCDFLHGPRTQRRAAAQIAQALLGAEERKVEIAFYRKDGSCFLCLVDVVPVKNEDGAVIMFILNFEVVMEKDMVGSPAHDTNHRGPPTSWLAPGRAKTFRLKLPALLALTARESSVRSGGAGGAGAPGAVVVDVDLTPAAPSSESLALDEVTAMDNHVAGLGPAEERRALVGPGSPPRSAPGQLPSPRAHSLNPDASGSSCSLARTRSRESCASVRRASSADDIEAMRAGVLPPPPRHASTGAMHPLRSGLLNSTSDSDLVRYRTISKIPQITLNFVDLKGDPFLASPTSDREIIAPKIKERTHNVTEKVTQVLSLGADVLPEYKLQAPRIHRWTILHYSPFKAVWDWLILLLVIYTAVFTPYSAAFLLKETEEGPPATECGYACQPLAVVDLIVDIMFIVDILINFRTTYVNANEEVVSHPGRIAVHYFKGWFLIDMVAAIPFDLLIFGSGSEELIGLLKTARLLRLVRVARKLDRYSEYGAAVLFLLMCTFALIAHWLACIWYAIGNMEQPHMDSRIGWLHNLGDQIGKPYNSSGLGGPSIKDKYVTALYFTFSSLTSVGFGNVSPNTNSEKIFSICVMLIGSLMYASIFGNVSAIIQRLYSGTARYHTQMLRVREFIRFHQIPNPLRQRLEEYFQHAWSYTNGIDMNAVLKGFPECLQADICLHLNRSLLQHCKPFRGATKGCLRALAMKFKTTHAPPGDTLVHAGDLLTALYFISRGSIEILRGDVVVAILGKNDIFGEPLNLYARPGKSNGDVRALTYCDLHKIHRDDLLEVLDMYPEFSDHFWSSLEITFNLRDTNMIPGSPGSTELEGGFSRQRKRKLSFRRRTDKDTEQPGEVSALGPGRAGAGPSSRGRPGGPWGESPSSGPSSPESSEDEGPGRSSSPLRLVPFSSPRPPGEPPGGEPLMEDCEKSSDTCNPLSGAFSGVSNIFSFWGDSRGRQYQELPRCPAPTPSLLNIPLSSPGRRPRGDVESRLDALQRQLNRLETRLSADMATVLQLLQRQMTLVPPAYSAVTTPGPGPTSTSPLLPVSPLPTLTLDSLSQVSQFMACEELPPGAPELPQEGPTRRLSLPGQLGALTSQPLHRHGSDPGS

For the molecule `Cc1nnn(-c2ccc(-c3ccc(C4(C(=O)O)CC4)cc3)cc2)c1NC(=O)O[C@H](C)c1ccccc1`, in the data set on Plasma, the Ratio is on record as > 65. The inhibition result with Mus musculus was “Active”. Also, the inhibition in data set [1] was 20%; in [2], “Dose-dependent effect”. The “inhibition (INH)” value in [3] and in data set [5] was “Not Active” each time. In data set [4], this molecule gave a pIC50 of 8.40.
As for `C[C@@H](OC(=O)Nc1c(-c2ccccc2F)cnn1C)c1ccccc1Cl`, the inhibition at 1 µM in [6] is > 50%. The “inhibition (INH)” value in [3] and in data set [5] was “Not Active” each time. The same molecule gave a pIC50 in data set [4] of 6.09. The inhibition in data set [7] was > 97%.
`Cc1csc2c(N[C@@H](C)CN3CCN(S(=O)(=O)c4ccc(Cl)c(Cl)c4)CC3)ncnc12`: in data set [8], the inhibition at 10 µM is < 50%. For the same molecule, the inhibition entry in data set [2] is “inactive”.

Source of the values: ChEMBL document CHEMBL2176934 (J Med Chem, 2012).
